Measurements as given in ChEMBL document CHEMBL4219134, “Xanthone derivatives as phosphoglycerate mutase 1 inhibitors: Design, synthesis, and biological evaluation” (Bioorg Med Chem, 2018).

Assays:
MCF7 = assay: Antiproliferative activity against human MCF7 cells after 72 hrs by MTT assay; format: functional, cell-based; details: MCF7, 72 h
Method in brief: (§1)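 MTT assay: 2 × 10^3 cells per well, cultured 24 h at 37 °C. Compound then added for 72 h at 37 °C, followed by 0.5 mg mL-1 MTT for 4 h. Formazan dissolved in DMSO and absorbance read at 570 nm. IC50 from triplicate experiments, mean ± sd.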

[1] = target: L-lactate dehydrogenase (Homo sapiens) (UniProt V9HWB9); assay: Inhibition of LDH (unknown origin) at 5 uM using 2-PG relative to control
Method in brief: (§2)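 PGAM1 omitted to test the downstream coupling enzymes. Compound (0.5 mM stock) preincubated 2 min at room temperature in 50 mM Tris pH 8.0. OD340 decrease read; inhibition ratio at 5 µM.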

Homo sapiens [2] = species: Homo sapiens; assay: Inhibition of enolase (unknown origin) at 5 uM using 2-PG relative to control; method in brief: as §2
PANC-1 [3] = assay: Antiproliferative activity against human PANC1 cells after 72 hrs by MTT assay; format: functional, cell-based; details: PANC-1, 72 h; method in brief: as §1
Homo sapiens [4] = species: Homo sapiens; assay: Inhibition of pyruvate kinase (unknown origin) at 5 uM using 2-PG relative to control; method in brief: as §2
NCI-H1299 [5] = assay: Antiproliferative activity in human H1299 cells; format: functional, cell-based
PANC-1 [6] = assay: Antiproliferative activity against PGAM1 overexpessed human PANC1 cells after 72 hrs by MTT assay; format: functional, cell-based; details: PANC-1, 72 h; method in brief: as §1
PANC-1 [7] = assay: Antiproliferative activity against PGAM1 knockdown human PANC1 cells after 72 hrs by MTT assay; format: functional, cell-based; details: PANC-1, 72 h; method in brief: as §1
NCI-H1299 [8] = assay: Antiproliferative activity against human H1299 cells after 72 hrs by MTT assay; format: functional, cell-based; details: NCI-H1299, 72 h; method in brief: as §1
[9] = target: T1, Phosphoglycerate mutase 1 (Homo sapiens, UniProt P18669); assay: Inhibition of recombinant PGAM1 (unknown origin) using 3-PG as substrate preincubated for 2 mins followed by substrate addition
T1 sequence (P18669 whole entry): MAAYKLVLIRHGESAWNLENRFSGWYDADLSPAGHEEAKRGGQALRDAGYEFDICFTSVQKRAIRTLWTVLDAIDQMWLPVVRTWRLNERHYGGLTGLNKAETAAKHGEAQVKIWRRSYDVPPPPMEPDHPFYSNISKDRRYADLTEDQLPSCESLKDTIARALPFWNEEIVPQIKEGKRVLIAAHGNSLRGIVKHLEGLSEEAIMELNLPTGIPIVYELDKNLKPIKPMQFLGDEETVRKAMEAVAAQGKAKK
Method in brief: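 Recombinant PGAM1 plus compound (DMSO) in 50 mM Tris pH 8.0, preincubated 2 min at room temperature. Started with 3PG (200 mM stock); NADH oxidation read as OD340 decrease. IC50 from triplicates, mean ± sd.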

[10] = target: T1, Phosphoglycerate mutase 1; assay: Inhibition of recombinant human His-tagged PGAM1 expressed in Escherichia coli BL21 competent cells by multiple enzymes coupled assay measuring NADH oxidation at 340 nm
Homo sapiens [11] = species: Homo sapiens; assay: Inhibition of enolase (unknown origin) at 0.625 uM using 2-PG relative to control
Method in brief: (§3)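 Counter-screen of the coupled downstream enzymes without PGAM1. Compound was preincubated 2 min at room temperature in 50 mM Tris pH 8.0. The reaction was started with 2PG (200 mM stock), and the NADH oxidation decrease was read at 340 nm.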

Homo sapiens [12] = species: Homo sapiens; assay: Inhibition of pyruvate kinase (unknown origin) at 0.625 uM using 2-PG relative to control; method in brief: as §3
NCI-H1299 [13] = assay: Antiproliferative activity in human NCI-H1299 cells after 72 hrs; format: functional, cell-based; details: NCI-H1299, 72 h
Method in brief: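 MTT assay: 2 × 10^3 cells per well were seeded and cultured 24 h at 37 °C. Inhibitor was added and cells were incubated 72 h at 37 °C. MTT was then added at 0.5 mg/mL for 4 h at 37 °C, followed by DMSO solubilisation and absorbance reading at 570 nm. IC50 is reported as mean ± sd of triplicates.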

[14] = target: L-lactate dehydrogenase (Homo sapiens) (UniProt V9HWB9); assay: Inhibition of LDH (unknown origin) at 0.625 uM using 2-PG relative to control; method in brief: as §3

SMILES | IC50 (MCF7) [µM] | inhibition [1] [%] | inhibition (Homo sapiens [2]) [%] | IC50 (PANC-1 [3]) [µM] | inhibition (Homo sapiens [4]) [%] | IC50 (NCI-H1299 [5]) [µM] | IC50 (PANC-1 [6]) [µM] | IC50 (PANC-1 [7]) [µM] | IC50 (NCI-H1299 [8]) [µM] | IC50 [9] [µM] | IC50 [10] [µM] | inhibition (Homo sapiens [11]) [%] | inhibition (Homo sapiens [12]) [%] | IC50 (NCI-H1299 [13]) [µM] | inhibition [14] [%]
O=C1c2ccccc2C(=O)c2c1cc(S(=O)(=O)Nc1ccc(C(F)(F)F)cc1)c(O)c2O | > 40 | 38 | 38 | 32 | 38 | 25.6 to 26 | – | – | – | – | – | – | – | – | –
O=c1c2c(O)cccc2oc2cc(NS(=O)(=O)c3cc(C(F)(F)F)ccc3C(F)(F)F)c(O)c(O)c12 | 15.8 | 2 | 2 | 10.5 | 2 | – | 25 | 42.8 | 16.8 | 6.3 | – | – | – | – | –
O=C(O[C@@H]1Cc2c(O)cc(O)cc2O[C@@H]1c1cc(O)c(O)c(O)c1)c1cc(O)c(O)c(O)c1 [EPIGALOCATECHIN GALLATE] | – | – | – | – | – | – | – | – | – | – | 0.49 | 63 | 63 | > 80 | 63
